Reference: article PMC2758331 (Biochemistry, 2009)

What was measured:
mDia1-FH2 [1] = molecular target: T1, mDia1-FH2 (Mus musculus, UniProt O08808); experiment: pyrene-actin polymerization assay, actin assembly by mDia1-FH2; type: biochemical
Summary of the method: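 Recombinant mouse mDia1 FH2 domain (aa 748–1175) at 2.5 nM with 4 μM actin (5% pyrene-labelled), across a range of test compound concentrations. Polymerization followed by pyrene fluorescence (emission 410 nm). Signal corrected for quenching by the test compound. Dose-response curves calculated from the polymerization curves give IC50 and Hill coefficient.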

actin = actin (Oryctolagus cuniculus, UniProt P68135); experiment: spontaneous polymerization of actin alone; type: biochemical; settings: concentrations up to 50 μM
INF2-(FH1-FH2) = INF2-(FH1-FH2) (Mus musculus, UniProt Q0GNC1); experiment: pyrene-actin polymerization assay, actin assembly by INF2; type: biochemical; settings: at saturating concentrations
INF2-(FH1-FH2), sequence (Q0GNC1 589-979 limits assumed): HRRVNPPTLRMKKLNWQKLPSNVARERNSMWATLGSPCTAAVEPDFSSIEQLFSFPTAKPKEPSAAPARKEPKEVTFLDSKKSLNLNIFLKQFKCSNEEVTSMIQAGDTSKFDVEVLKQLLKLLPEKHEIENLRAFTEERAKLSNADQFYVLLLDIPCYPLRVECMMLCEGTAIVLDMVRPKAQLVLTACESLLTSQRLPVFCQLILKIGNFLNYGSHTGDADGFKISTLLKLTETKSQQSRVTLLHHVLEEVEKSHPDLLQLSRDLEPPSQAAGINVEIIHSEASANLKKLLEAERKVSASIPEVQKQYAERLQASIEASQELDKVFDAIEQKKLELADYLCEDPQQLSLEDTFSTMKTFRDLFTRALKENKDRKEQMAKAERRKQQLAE
Summary of the method: (§1)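 Pyrene-actin polymerization (emission read at 410 nm) driven by 2.5 nM mDia2-FH2, 20 nM INF2-(FH1-FH2) or 200 nM FRL1-(FH1-FH2), with the test compound titrated. Fluorescence corrected for compound quenching. Dose-response curves derived from the polymerization traces give IC50 and Hill coefficient.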

mDia1-FH2 [2] = molecular target: T1, mDia1-FH2; experiment: equilibrium dialysis, direct binding to mDia1-FH2
mDia2-FH2 = mDia2-FH2 (Mus musculus, UniProt Q9Z207); experiment: pyrene-actin polymerization assay, actin assembly by mDia2-FH2; type: biochemical; settings: potency and Hill coefficients
mDia2-FH2, sequence (Q9Z207 615-1013 limits assumed): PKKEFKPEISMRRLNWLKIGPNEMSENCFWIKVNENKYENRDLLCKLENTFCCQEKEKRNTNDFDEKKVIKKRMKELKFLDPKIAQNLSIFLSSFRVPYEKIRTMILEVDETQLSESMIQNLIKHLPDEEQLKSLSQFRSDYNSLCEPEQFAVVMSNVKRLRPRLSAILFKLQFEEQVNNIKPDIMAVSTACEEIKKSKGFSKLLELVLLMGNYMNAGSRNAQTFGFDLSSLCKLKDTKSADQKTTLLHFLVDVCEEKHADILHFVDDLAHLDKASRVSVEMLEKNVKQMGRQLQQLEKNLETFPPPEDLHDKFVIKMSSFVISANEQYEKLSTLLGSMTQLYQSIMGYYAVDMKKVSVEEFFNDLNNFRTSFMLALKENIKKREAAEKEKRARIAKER
Summary of the method: as §1

FRL1-(FH1-FH2) = molecular target: T2, FRL1-(FH1-FH2) (Mus musculus, UniProt Q9JL26); experiment: pyrene-actin polymerization assay, actin assembly by FRL1; type: biochemical; settings: at 50 μM
T2 sequence (Q9JL26 627-1018 limits assumed): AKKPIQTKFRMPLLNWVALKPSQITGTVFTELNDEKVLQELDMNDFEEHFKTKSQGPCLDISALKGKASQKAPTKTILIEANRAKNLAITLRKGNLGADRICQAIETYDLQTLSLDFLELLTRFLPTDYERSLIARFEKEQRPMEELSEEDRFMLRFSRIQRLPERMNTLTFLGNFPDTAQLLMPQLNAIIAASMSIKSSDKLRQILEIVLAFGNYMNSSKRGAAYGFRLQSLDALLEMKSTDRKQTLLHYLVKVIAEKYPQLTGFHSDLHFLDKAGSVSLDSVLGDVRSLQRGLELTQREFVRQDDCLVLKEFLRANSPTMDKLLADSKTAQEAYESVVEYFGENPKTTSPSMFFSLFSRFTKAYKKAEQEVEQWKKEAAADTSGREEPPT
Summary of the method: as §1

mDia3-FH2 [3] = molecular target: T3, mDia3-FH2 (Mus musculus, UniProt O70566); experiment: pyrene-actin polymerization assay, actin assembly by mDia3-FH2; type: biochemical; settings: at any concentration tested
T3 sequence (O70566 625-1025 limits assumed): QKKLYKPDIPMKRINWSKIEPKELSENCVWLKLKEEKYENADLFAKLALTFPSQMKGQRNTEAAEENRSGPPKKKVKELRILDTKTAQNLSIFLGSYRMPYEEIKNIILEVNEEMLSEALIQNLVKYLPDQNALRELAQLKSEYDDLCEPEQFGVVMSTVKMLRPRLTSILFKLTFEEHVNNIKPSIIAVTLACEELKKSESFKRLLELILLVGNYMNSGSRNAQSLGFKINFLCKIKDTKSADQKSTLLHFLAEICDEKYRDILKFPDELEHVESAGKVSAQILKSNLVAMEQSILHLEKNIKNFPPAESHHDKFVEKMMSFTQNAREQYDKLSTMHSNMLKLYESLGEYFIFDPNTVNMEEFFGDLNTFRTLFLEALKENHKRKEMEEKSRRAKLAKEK
Summary of the method: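 Pyrene-actin polymerization (emission 410 nm) with mDia3-FH2 in two formats: 10 nM mDia3-FH2 in test compound titrations for dose-response curves (IC50, Hill coefficient), and 2.5 nM mDia3-FH2 with or without 50 μM test compound. Fluorescence corrected for compound quenching.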

mDia3-FH2 [4] = molecular target: T3, mDia3-FH2; experiment: equilibrium dialysis, direct binding to mDia3-FH2

T1 sequence (O08808 748-1175): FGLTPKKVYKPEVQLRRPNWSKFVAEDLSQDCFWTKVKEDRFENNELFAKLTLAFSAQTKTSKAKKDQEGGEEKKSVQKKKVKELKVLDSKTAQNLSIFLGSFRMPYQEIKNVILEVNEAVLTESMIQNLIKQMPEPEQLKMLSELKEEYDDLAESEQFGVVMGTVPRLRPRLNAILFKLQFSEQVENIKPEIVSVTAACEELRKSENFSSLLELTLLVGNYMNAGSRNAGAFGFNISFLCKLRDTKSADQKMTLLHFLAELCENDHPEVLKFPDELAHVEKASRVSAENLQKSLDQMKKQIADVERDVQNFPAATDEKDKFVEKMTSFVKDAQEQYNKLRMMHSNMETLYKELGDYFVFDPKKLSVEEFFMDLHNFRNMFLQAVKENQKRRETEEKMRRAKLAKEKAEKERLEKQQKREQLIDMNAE

Hill coefficient, inhibition of actin assembly by mDia1-FH2 (mDia1-FH2 [1])	IC50 (mDia1-FH2 [1])	maximal inhibition of INF2 activity (INF2-(FH1-FH2))	inhibition of filament assembly by mDia2-FH2 compared with mDia1-FH2 (in words) (mDia2-FH2)	inhibition of FRL1 (FRL1-(FH1-FH2))	inhibitory activity toward actin assembly by mDia3-FH2 (in words) (mDia3-FH2 [3])	binding to mDia3-FH2 by equilibrium dialysis (mDia3-FH2 [4])	Compound	inhibitory effect toward polymerization of actin alone (actin)	binding to mDia1-FH2 by equilibrium dialysis (mDia1-FH2 [2])
2.4	490 nM	–	–	–	–	–	O=S(=O)(O)c1cc(O)c2c(N=Nc3c(S(=O)(=O)O)cc4cc(S(=O)(=O)O)cc(O)c4c3O)cc(S(=O)(=O)O)cc2c1 [compound 1, 2-(8-hydroxy-3,6-disulfo-1-naphthylazo)-1,8-dihydroxy-naphthalene-3,6-disulfonic acid]	Neither 1 nor 2 shows any inhibitory effect	–
7.6	2100 nM	≤ 75%	comparable	incomplete	no inhibitory activity	no binding	Nc1ccc(Br)cc1-c1nc2ccccc2[nH]c1=O [compound 2, 3-(2-amino-5-bromophenyl)-1H-quinoxalin-2-one]	Neither 1 nor 2 shows any inhibitory effect	effectively retained 2 in a dose-dependent manner
